Assay results taken from ChEMBL document CHEMBL1135583, “Activity of bisphosphonates against Trypanosoma brucei rhodesiense” (J Med Chem, 2002).

What was measured:
[1] = test system: Trypanosoma brucei rhodesiense; test: In vitro growth inhibition of bloodstream-form Trypanosoma brucei rhodesiense Trypomastigotes; type: functional, organism-based
How it was run: (§1)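 Bloodstream-form T. b. rhodesiense trypomastigotes, strain STIB 900, grown in vitro with the bisphosphonate. IC50 taken as the drug concentration that cuts parasite proliferation by 50%.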

[2] = 50% lethal dose for inhibition of KB cells growth; type: cell-based; conditions: human, read-out: LD50 (the source's name)
How it was run: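 KB cell line growth measured over a dose-response series by the Alamar blue method. The LD50 is the concentration lethal to 50% of KB cells. The highest level tested was 300 μg/mL; ">" means no inhibition at that level.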

[3] = test system: Trypanosoma brucei rhodesiense; test: Predicted pIC50 against Trypomastigotes Brucei rhodesiense.; type: functional, organism-based
How it was run: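 QSAR prediction from a bisphosphonate training set. Structures geometry-optimized by steepest-descent, conjugate-gradient and Newton–Raphson minimization with no internal constraints. Each molecule aligned by rms fit of its P–C–P backbone to the lowest-energy conformer of the template. Models validated by leave-one-out cross-validation.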

[4] = Therapeutic index measured as the ratio of LD50 (KB cells) to IC50 (T.b. rhodesiense); type: cell-based; conditions: trypanosoma brucei rhodesiense, KB cells versus T. b. rhodesiense; read-out: TI
How it was run: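 KB cell growth inhibition measured by Alamar blue to give LD50, the dose lethal to 50% of cells; highest level tested 300 μg/mL. Index computed as LD50 (KB cells) / IC50 (T. b. rhodesiense).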

[5] = test system: Trypanosoma brucei rhodesiense; test: Log IC50 brucei Trypomastigotes; type: functional, organism-based; how it was run: as §1
[6] = test system: Trypanosoma brucei rhodesiense; test: Percent inhibition of Trypanosoma brucei rhodesiense at 3.09 uM of risedronate along with GPP; type: functional
How it was run: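 Rescue assay with bloodstream-form trypomastigotes (strain STIB900) seeded at 1 × 10^5/mL in HMI-18 medium with 20% HIFCS. Bisphosphonate was given as three-fold serial dilutions from 83.5 μM, in triplicate. Geranyl pyrophosphate was added at a final 12.5 μg/mL. Plates were incubated for 72 h at 37 °C in 5% CO2-air, then Alamar Blue was added for 4 h and fluorescence read at 530/585 nm.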

[7] = test system: Trypanosoma brucei rhodesiense; test: Percent inhibition of Trypanosoma brucei rhodesiense at 1.03 uM of risedronate along with GPP; type: functional
[8] = test system: Trypanosoma brucei rhodesiense; test: In vitro growth inhibition of Trypanosoma brucei rhodesiense (risedronate + GPP); type: functional, organism-based
[9] = test system: Trypanosoma brucei rhodesiense; test: Percent inhibition of Trypanosoma brucei rhodesiense at 9.27 uM of risedronate along with GPP; type: functional
[10] = test system: Trypanosoma brucei rhodesiense; test: Percent inhibition of Trypanosoma brucei rhodesiense at 27.85 uM of risedronate along with GPP; type: functional
[11] = test system: Trypanosoma brucei rhodesiense; test: Percent inhibition of Trypanosoma brucei rhodesiense at 83.54 uM of risedronate along with GPP; type: functional
[12] = test system: Trypanosoma brucei rhodesiense; test: In vitro rescue of growth inhibition of Trypanosoma brucei rhodesiense [risedronate + farnesol(12.5 ug/mL)]; type: functional, organism-based
[13] = test system: Trypanosoma brucei rhodesiense; test: In vitro rescue of growth inhibition of Trypanosoma uM of risedronate along with farnesol (12.5 ug/mL); type: functional
[14] = test system: Trypanosoma brucei rhodesiense; test: Percent inhibition of Trypanosoma brucei rhodesiense at 83.54 uM of risedronate along with FPP; type: functional
[15] = test system: Trypanosoma brucei rhodesiense; test: In vitro growth inhibition of Trypanosoma brucei rhodesiense (risedronate + FPP); type: functional, organism-based
[16] = test system: Trypanosoma brucei rhodesiense; test: Percent inhibition of Trypanosoma brucei rhodesiense at 27.85 uM of risedronate along with FPP; type: functional
[17] = test system: Trypanosoma brucei rhodesiense; test: Percent inhibition of Trypanosoma brucei rhodesiense at 9.27 uM of risedronate along with FPP; type: functional
[18] = test system: Trypanosoma brucei rhodesiense; test: 50% inhibitory concentration against Trypanosoma brucei rhodesiense; type: functional, organism-based; how it was run: as §1
[19] = test system: Trypanosoma brucei rhodesiense; test: (§2) In vitro rescue of growth inhibition of Trypanosoma uM of compound; type: functional
[20] = test system: Trypanosoma brucei rhodesiense; test: as §2; type: functional; remark: listed apart in the source
[21] = test system: Trypanosoma brucei rhodesiense; test: as §2; type: functional; remark: listed apart in the source
[22] = test system: Trypanosoma brucei rhodesiense; test: as §2; type: functional; remark: listed apart in the source
[23] = test system: Trypanosoma brucei rhodesiense; test: as §2; type: functional; remark: listed apart in the source
[24] = test system: Trypanosoma brucei rhodesiense; test: as §2; type: functional; remark: listed apart in the source

| SMILES | IC50 [1] | CC50 [2] | IC50 [3] | selectivity ratio [4] | further results |
| --- | --- | --- | --- | --- | --- |
| O=P(O)(O)C(Nc1ccc(Br)cn1)P(=O)(O)O | 39.5 µM | 87 µM | 39.8 µM | 2 |  |
| O=P(O)(O)C(O)(CCc1cccnc1)P(=O)(O)O | 1.7 µM | > 804 µM | 1.7 µM | > 473 |  |
| CCCCCCCCCCC(O)(P(=O)(O)O)P(=O)(O)O | 8 µM | > 806 µM |  | > 101 | IC50 [5]: 7.94 µM |
| CCCCC(O)(P(=O)(O)O)P(=O)(O)O |  | > 1040 µM | 100 µM | > 10 |  |
| CCCCCC(O)(P(=O)(O)O)P(=O)(O)O |  | > 993 µM | 63.1 µM | > 16 |  |
| O=P(O)(O)C(O)(Cc1c[nH]cn1)P(=O)(O)O |  | 41 µM | 8.51 µM | 5 |  |
| CC(C)=CCC/C(C)=C/COP(=O)(O)OP(=O)(O)O.O=P(O)(O)C(O)(Cc1cccnc1)P(=O)(O)O |  |  |  |  | Inhibition [6]: 44.59%; Inhibition [7]: 0%; IC50 [8]: 3.71 µM; Inhibition [9]: 83.7%; Inhibition [10]: 100%; Inhibition [11]: 100% |
| CCCCCCCCCCCC(O)(P(=O)(O)O)P(=O)(O)O | 2 µM | 492 µM |  | 246 | IC50 [5]: 2 µM |
| Nc1ccc(CC(O)(P(=O)(O)O)P(=O)(O)O)cc1 |  | 218 µM | 39.8 µM | 5 |  |
| O=P(O)(O)C(O)(Cc1ccccn1)P(=O)(O)O |  | 13.9 µM | 0.219 µM | 63 |  |
| CCCC(O)(P(=O)(O)O)P(=O)(O)O |  | > 967 µM | 91.2 µM | > 11 |  |
| CCCCCCCCCC(O)(P(=O)(O)O)P(=O)(O)O | 20.5 µM | > 775 µM |  | > 38 | IC50 [5]: 20.4 µM |
| O=P(O)(O)C(Nc1ccc(Cl)cn1)P(=O)(O)O | 53.3 µM | > 992 µM | 53.7 µM | > 19 |  |
| Cc1cccnc1NC(P(=O)(O)O)P(=O)(O)O | 0.7 µM | 187 µM | 0.708 µM | 267 |  |
| CC(N)CC(O)(P(=O)(O)O)P(=O)(O)O (stereo unspecified) | 7.8 µM | 977 µM | 7.76 µM | 125 |  |
| O=P(O)(O)C(O)(CSc1ccncc1)P(=O)(O)O |  | > 746 µM | 20 µM | > 38 |  |
| Cc1ccnc(NC(P(=O)(O)O)P(=O)(O)O)c1 | 0.61 µM | 127 µM | 0.617 µM | 208 |  |
| O=P(O)(O)C(O)(Cc1ccccc1)P(=O)(O)O |  | > 931 µM | 21.4 µM | > 44 |  |
| CC(C)=CCC/C(C)=C/CC/C(C)=C/CO.O=P(O)(O)C(O)(Cc1cccnc1)P(=O)(O)O |  |  |  |  | IC50 [12]: > 83.5 µM; Inhibition [13]: 0% |
| CC(C)=CCC/C(C)=C/CC/C(C)=C/COP(=O)(O)OP(=O)(O)O.O=P(O)(O)C(O)(Cc1cccnc1)P(=O)(O)O |  |  |  |  | Inhibition [14]: 64.24%; IC50 [15]: 66.8 µM; Inhibition [16]: 25.4%; Inhibition [17]: 0% |
| O=P(O)(O)C(NC1CCCCC1)P(=O)(O)O [(CYCLOHEXYLAMINO)METHYLENEDIPHOSPHONIC ACID] | 20.9 µM | 271 µM | 20.9 µM | 13 |  |
| CCN(CC)C(P(=O)(O)O)P(=O)(O)O [(DIETHYLAMINO)METHYLENEDIPHOSPHONIC ACID] | 34.4 µM | 809 µM | 34.7 µM | 24 |  |
| CC(C)CCNC(P(=O)(O)O)P(=O)(O)O [(ISOPENTYLAMINO)METHYLENEDIPHOSPHONIC ACID] | 102 µM | > 1150 µM | 102 µM | > 11 |  |
| CCCCCCCCNC(P(=O)(O)O)P(=O)(O)O [(OCTYLAMINO)METHYLENEDIPHOSPHONIC ACID] | 1.7 µM | 66.8 µM |  | 39 | IC50 [5]: 1.7 µM |
| CCCCCNC(P(=O)(O)O)P(=O)(O)O [(PENTYLAMINO)METHYLENEDIPHOSPHONIC ACID] | 50.6 µM | > 1150 µM | 50.1 µM | > 23 |  |
| CCCCCN(C)CCC(O)(P(=O)(O)O)P(=O)(O)O [IBANDRONIC ACID] | 0.96 µM | 10.1 µM | 0.955 µM | 10 |  |
| NCCCCCC(O)(P(=O)(O)O)P(=O)(O)O [NERIDRONIC ACID] |  | 680 µM |  | 21 | IC50 [5]: 31.6 µM |
| CN(C)CCC(O)(P(=O)(O)O)P(=O)(O)O [OLPADRONIC ACID] |  | > 1050 µM | 5.37 µM | > 195 |  |
| NCCC(O)(P(=O)(O)O)P(=O)(O)O [PAMIDRONIC ACID] | > 100 µM | 156 µM |  | < 2 | IC50 [5]: > 100 µM |
| O=P(O)(O)C(O)(Cc1cccnc1)P(=O)(O)O [RISEDRONIC ACID] |  | 249 µM | 8.51 µM | 29 | IC50 [18]: 4.12 µM; Inhibition [19]: 0%; Inhibition [20]: 23.49%; Inhibition [21]: 100%; Inhibition [22]: 19.3%; Inhibition [23]: 86.49%; Inhibition [24]: 100% |
